A selection: hits, their analogues and other compounds. The true share with any hit is near 0.7%.
GSK3B inh: blocks human GSK3beta kinase activity. GST-GSK3beta kinase, ADP-Glo luminescence, 60 min; stronger effect = lower value. P49841. 300,000 tested, 0.038% active. activity score (negative = inhibition), % at 10 µM. AID 2097;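 active means more than half of replicate wells score below -50%, meaning over 50% inhibition versus plate controls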
Target sequence (P49841 whole entry, looked up): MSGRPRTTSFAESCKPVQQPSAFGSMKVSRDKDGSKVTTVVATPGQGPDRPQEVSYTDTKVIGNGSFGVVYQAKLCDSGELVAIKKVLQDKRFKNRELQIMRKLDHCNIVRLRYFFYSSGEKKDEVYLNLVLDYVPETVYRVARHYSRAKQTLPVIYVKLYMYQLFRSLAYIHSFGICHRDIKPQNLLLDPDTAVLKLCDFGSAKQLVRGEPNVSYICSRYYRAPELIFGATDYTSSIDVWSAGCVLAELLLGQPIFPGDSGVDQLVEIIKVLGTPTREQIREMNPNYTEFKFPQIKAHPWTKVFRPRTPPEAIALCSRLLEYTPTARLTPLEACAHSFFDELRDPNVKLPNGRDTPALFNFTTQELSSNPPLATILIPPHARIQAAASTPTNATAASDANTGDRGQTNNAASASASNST
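Test system: GST-tagged human GSK3beta kinase, cell-free; evaluation: activity score scaled between in-plate DMSO and GW8510 controls; measured by: ADP-Glo luminescence; incubation: 60 min reaction, RT; benchmarks: DMSO and 20 µM GW8510; reagent: peptide substrate plus 25 µM ATP (final); medium: Tris/MgCl2 kinase buffer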
GSK3A inh: blocks human GSK-3 alpha kinase; 320,000 tested, 0.1% active; ADP-Glo luminescence, 60 min; inhibition, % at 10 µM; AID 2650; P49840;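 active means more than half of replicates show inhibition above 20%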;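 further: GST-tagged GSK-3 alpha with peptide substrate and 25 µM ATP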
Lipid droplet: hepatic lipid droplet formation modulation. AML12 mouse hepatocytes, oleate lipid droplets, BODIPY imaging. inhibition, % at 6.5 µM. 240,000 tested, 0.4% active. AID 1656;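 active means lipid droplet intensity inhibited by at least 50%, with more than 500 cells counted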
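Assay system: AML12 hepatocytes (mouse); Probe or stimulus: oleic acid at 100 µM to induce lipid droplet formation; Dosing: compound at 6.5 µM only; Schedule: compound with oleate, overnight; Detection: fluorescence imaging, 20x objective, two fields per well; Measure: % inhibition of lipid droplet signal.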
STK33 inh: blocks human STK33 kinase activity. 320,000 tested, 0.073% active. purified STK33, MBP phosphorylation, ADP-Glo luminescence. Q9BYT3. inhibition, % at 10 µM;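 active means inhibition at or above 25%, using the most active replicate where run in duplicate; inactive means inhibition below 25%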
HSV replic up: increases HSV replication in cells. AID 1956. HSV replication augmentation in cells, fold increase. maximum fold increase. 220,000 tested, 0.005% active; in the data active means maximum fold increase above about 1.5; tested in PC3 cells
Rce1 inhib: yeast Ras-converting enzyme inhibition. yeast membranes, quenched prenylated peptide cleavage fluorescence. calls only. 290,000 tested, 0.27% active. AID 2563;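 active means fall in fluorescence gain of 50% or more versus controls, with final raw signal at or below 3038400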
Target sequence (Q03530 whole entry, looked up): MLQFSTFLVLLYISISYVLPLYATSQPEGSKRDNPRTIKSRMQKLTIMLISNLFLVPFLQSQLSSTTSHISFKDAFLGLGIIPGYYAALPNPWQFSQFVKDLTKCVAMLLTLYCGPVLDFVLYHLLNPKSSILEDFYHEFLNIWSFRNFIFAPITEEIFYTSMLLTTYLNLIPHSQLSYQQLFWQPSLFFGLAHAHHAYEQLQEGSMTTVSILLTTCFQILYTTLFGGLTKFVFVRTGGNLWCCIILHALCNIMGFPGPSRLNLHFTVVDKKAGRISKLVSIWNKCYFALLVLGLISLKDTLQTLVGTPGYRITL
Hep lipid conf: confirmation of inhibitors of hepatic lipid droplet formation; shares compounds with Lipid droplet; AML12 mouse hepatocytes, BODIPY lipid droplet imaging; droplets induced with 100 µM oleic acid; inhibition, % at 5.2 µM; 870 tested, 65% active; AID 463183;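 active means inhibition of lipid droplet metric at least 50%, with more than 300 cells in each of four replicates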
AML12 tox img: toxic to AML12 mouse hepatocytes in counter-screen; shares compounds with Lipid droplet; DAPI nuclear morphology cytotoxicity imaging; stronger effect = higher value; cells fed 100 µM oleate overnight; z-score at 5 µM; 870 tested, 3% active; AID 463200; in the data active means z-score above about 6.3;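 further: compound exposure lasted overnight at 37 °C before fixation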
AML12 tox conf: AML12 hepatocyte cytotoxicity, confirmed; shares compounds with Lipid droplet; AML12 mouse hepatocyte viability, ATP luminescence; cells loaded with 100 µM oleic acid; cytotoxicity, % at 50 µM; 530 tested, under 10 active; AID 463219;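 active means cytotoxicity above 50% in each of four replicates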;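 further: compound exposure lasted overnight at 37 °C before the ATP read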
Each line names hits and unclear results; the compound was inactive in the other large screens (follow-up assays come after a bar, where shown).

COc1cc(/C=C\C(=O)OCn2nnc3ccccc3c2=O)cc(OC)c1OC	Lipid droplet 57 | Hep lipid conf inactive | AML12 tox img inactive
CC(Sc1nc(NCc2ccccc2)nc(N2CCOCC2)n1)C(=O)Nc1ccccc1 (stereo unspecified)	Lipid droplet 58.6 | Hep lipid conf 99.2 | AML12 tox img inactive | AML12 tox conf inactive
O=C(NC1CCCc2c1cnn2-c1ccc(F)cc1F)c1ccccn1 (stereo unspecified)	none
CCOc1ccc(-c2nonc2NC(=O)c2ccco2)cc1	Lipid droplet 74 (no result: HSV replic up) | Hep lipid conf 93 | AML12 tox img inactive | AML12 tox conf inactive
COc1ccc(-c2nc3ccccc3c(=O)n2NC(=O)Cc2ccccc2)cc1	none
CCCNC1=CC(=O)CC(C)(C)C1	Lipid droplet 57.0 | Hep lipid conf inactive | AML12 tox img inactive
O=C(NC1CCCc2c1cnn2-c1ccccc1F)c1ccccn1 (stereo unspecified)	Lipid droplet 71.3 (no result: HSV replic up) | Hep lipid conf 88.5 | AML12 tox img inactive | AML12 tox conf inactive
CCOC(=O)C1CCN(C(=O)C2(NC(=O)Nc3ccccc3Cl)CCCCC2)CC1	Lipid droplet 72.9 | Hep lipid conf 101.3 | AML12 tox img inactive | AML12 tox conf inactive
COc1cccc(N/C=C/c2onc(C)c2[N+](=O)[O-])c1	none (no result: Rce1 inhib)
COc1ccc(CCNC(=O)CCS(=O)(=O)c2ccc(C)cc2)cc1OC	none
FC(F)(F)COc1nc(OCC(F)(F)F)nc(N2CCN(c3ccccc3)CC2)n1	none (no result: Lipid droplet)
CCOc1ccccc1/C=N/Nc1ccccc1[N+](=O)[O-]	none (no result: Lipid droplet)
CCc1c(C#N)c(SCc2c(C)noc2C)nc2c1C(=O)CC(C)(C)C2	none
COc1ccc(-n2nc3c(c2NC(=O)c2ccc(S(=O)(=O)N4CCOCC4)cc2)CS(=O)(=O)C3)cc1	none
Cc1[nH]c2ccccc2c1/C=N/Nc1ccccc1[N+](=O)[O-]	Lipid droplet 85 | Hep lipid conf 114 | AML12 tox img inactive
COc1ccc(C(=O)NNC(=O)c2ccncc2)cc1[N+](=O)[O-]	none (no result: HSV replic up)
COc1ccccc1N=Nc1nc(-c2ccccc2)c(-c2ccccc2)[nH]1	none
O=C(NCc1ccc2c(c1)OCO2)c1cc(-c2ccccc2)c(N2CCOCC2)s1	Lipid droplet 72.6 (no result: GSK3B inh, HSV replic up) | Hep lipid conf 108.9 | AML12 tox img inactive | AML12 tox conf inactive
CCOc1ccc(CCNC(=O)CCS(=O)(=O)c2ccc(C)cc2)cc1OCC	Lipid droplet 102 (no result: HSV replic up) | Hep lipid conf 95 | AML12 tox img inactive | AML12 tox conf inactive
COc1ccc(N=C2C(=Nc3ccc(OC)cc3)N(c3ccc(OC)cc3)C(=S)N2C(=O)c2ccc(OC)cc2)cc1	Lipid droplet 87 | Hep lipid conf 113 | AML12 tox img inactive | AML12 tox conf inactive
Fc1ccc(-c2cnn3c(-c4cccs4)ccnc23)cc1	Lipid droplet 63 (no result: GSK3A inh, STK33 inh) | Hep lipid conf 79 | AML12 tox img inactive
Cc1ccc(-c2nc(CS(=O)CC(=O)NCCCN3CCN(Cc4ccccc4)CC3)c(C)o2)cc1 (stereo unspecified)	none (no result: HSV replic up)
COc1ccccc1NS(=O)(=O)c1ccc(NC(C)=O)cc1	none
CCn1c2ccc(Cl)cc2c2nc3ccccc3nc21	none (no result: GSK3A inh, Lipid droplet)
C/C(=C\c1cccc(Cl)c1Cl)C(=O)c1c(C)cc(C)[nH]c1=O	Lipid droplet 52.2 (no result: HSV replic up) | Hep lipid conf inactive | AML12 tox img inactive
COc1cccc(CNC(=O)C2CCCN(S(=O)(=O)c3c(C)noc3/C=C/N(C)C)C2)c1 (stereo unspecified)	Lipid droplet 73.9 (no result: HSV replic up) | Hep lipid conf 80.5 | AML12 tox img inactive | AML12 tox conf inactive
O=c1ccc(-c2ccc([N+](=O)[O-])cc2)nn1-c1ccccc1	none
CN(Cc1ccc2c(c1)OCO2)C(=O)c1cc(-c2ccccc2)c(N2CCOCC2)s1	none (no result: GSK3B inh, Lipid droplet, HSV replic up, Rce1 inhib)
CCCCCCCCn1ccc(=N)cc1	none
OCC[C@@H]1C[C@H](O)[C@@H](O)[C@@]2(OCCc3ccccc32)O1	none (no result: HSV replic up)
Cc1nc2ccc(S(=O)(=O)NCC(=O)N(C)Cc3ccccc3)cc2s1	none
Cn1c(=O)c(C(=O)COC(=O)c2cc(C3CC3)nc3ccccc23)c(N)n(Cc2ccccc2)c1=O	Lipid droplet 55.1 (no result: GSK3B inh, Rce1 inhib) | Hep lipid conf 82.4 | AML12 tox img inactive
FC(F)Oc1ccc(-c2csc(NNC3=NCCCCC3)n2)cc1	Lipid droplet 94.9 | Hep lipid conf 114.6 | AML12 tox img inactive | AML12 tox conf inactive
CC(C)CCOc1ccc(C(=O)NCC(c2ccco2)N(C)C)cc1 (stereo unspecified)	Lipid droplet 54 (no result: HSV replic up) | Hep lipid conf inactive | AML12 tox img inactive
CCCCc1nc2cc(C(=O)NCc3cc(C)n(C)n3)ccc2o1	none (no result: HSV replic up)
c1cc[n+](CCC[n+]2ccccc2)cc1	Lipid droplet 55.8 (no result: HSV replic up) | Hep lipid conf inactive | AML12 tox img inactive
CCOc1ccc(CCNC(=O)CCNS(=O)(=O)c2ccc(Br)cc2)cc1OCC	Lipid droplet 75 (no result: HSV replic up) | Hep lipid conf 98 | AML12 tox img inactive | AML12 tox conf inactive
CCc1ccc(NC(=O)CNC(=O)[C@@H]2Cc3ccccc3CN2C(=O)OC(C)(C)C)cc1	Lipid droplet 54.5 (no result: HSV replic up) | Hep lipid conf 75.6 | AML12 tox img inactive | AML12 tox conf inactive
C=CCN1C(=O)/C(=C\C=C2\N(C)c3ccccc3C2(C)C)SC1=S	Lipid droplet 91, HSV replic up inconclusive | Hep lipid conf 107 | AML12 tox img inactive | AML12 tox conf inactive
COC(=O)[C@]1(C)N[C@H](CN(C)C(=O)Nc2ccc(OC)cc2)[C@@H]2C(=O)N(Cc3ccccc3)C(=O)[C@@H]21	none (no result: GSK3B inh, Lipid droplet, HSV replic up, Rce1 inhib)
COc1ccc(C)cc1N(C)C(=O)Cc1c(C(=O)O)n(C)c2ccccc12	none (no result: HSV replic up)
COC(=O)[C@@H](Cc1c[nH]c2ccccc12)NC(=O)c1ccc2c(c1)OCO2	none (no result: HSV replic up)
Cc1cc(C(=O)N[C@@H](c2ccccc2)[C@]2(C)C[C@H]2[C@@H](C)C(=O)Nc2ccc3ccccc3c2)no1	Lipid droplet 95.5 | Hep lipid conf 101.1 | AML12 tox img inactive

Screens from PubChem.
